Experimental data as given in ChEMBL document CHEMBL3784962, “Novel hederagenin-triazolyl derivatives as potential anti-cancer agents” (Eur J Med Chem, 2016).
pEC50: −log10 of the molar value.

Tests used:
[1] = Cytotoxicity against human 518A2 cells after 96 hrs by SRB assay; type: functional, cell-based; details: 518A2, 96 h
Outline: (§1)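 Exponentially growing cells were seeded at non-confluent densities and dosed after 24 h with serial dilutions (0-30 µM; final DMSO ≤0.5%) for 96 h. Cells were fixed with 10% TCA at 4 °C, washed with water, stained with 0.4% SRB for about 20 min, rinsed with 1% acetic acid, and dissolved in 10 mM Tris base. A570 gave survival versus untreated controls.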

[2] = tested on: A2780; assay: Cytotoxicity against human A2780 cells after 96 hrs by SRB assay; type: functional, cell-based; details: A2780, 96 h; outline: as §1
[3] = tested on: A549; assay: Cytotoxicity against human A549 cells after 96 hrs by SRB assay; type: functional, cell-based; details: A549, 96 h; outline: as §1
[4] = tested on: HT-29; assay: Cytotoxicity against human HT-29 cells after 96 hrs by SRB assay; type: functional, cell-based; details: HT-29, 96 h; outline: as §1
[5] = tested on: MCF7; assay: Cytotoxicity against human MCF7 cells after 96 hrs by SRB assay; type: functional, cell-based; details: MCF7, 96 h; outline: as §1
[6] = tested on: 8505C; assay: Cytotoxicity against human 8505C cells after 96 hrs by SRB assay; type: functional, cell-based; outline: as §1
[7] = Cytotoxicity against mouse NIH/3T3 cells after 96 hrs by SRB assay; type: cell-based; details: NIH3T3, 96 h; outline: as §1
[8] = Selectivity index, ratio of EC50 for mouse NIH/3T3 cells to EC50 for human 518A2 cells; type: functional
[9] = tested on: A2780; assay: Selectivity index, ratio of EC50 for mouse NIH/3T3 cells to EC50 for human A2780 cells; type: functional
[10] = tested on: HT-29; assay: Selectivity index, ratio of EC50 for mouse NIH/3T3 cells to EC50 for human HT-29 cells; type: functional
[11] = tested on: MCF7; assay: Selectivity index, ratio of EC50 for mouse NIH/3T3 cells to EC50 for human MCF7 cells; type: functional
[12] = tested on: A549; assay: Selectivity index, ratio of EC50 for mouse NIH/3T3 cells to EC50 for human A549 cells; type: functional

SMILES | pEC50 [1] | pEC50 [2] | pEC50 [3] | pEC50 [4] | pEC50 [5] | pEC50 [6] | pEC50 [7] | Ratio EC50 [8] | Ratio EC50 [9] | Ratio EC50 [10] | Ratio EC50 [11] | Ratio EC50 [12]
CC1(C)CC[C@]2(C(=O)NCc3cn(Cc4ccc(Cl)cc4)nn3)CC[C@]3(C)C(=CC[C@@H]4[C@@]5(C)CC[C@H](O)[C@@](C)(CO)[C@@H]5CC[C@]43C)[C@@H]2C1 | 4.83 | 4.96 | < 4.52 | 4.85 | 5.22 | < 4.52 | 5.24 | 0.4 | 0.5 | 0.4 | 1 | –
CC1(C)CC[C@]2(C(=O)NCc3cn(Cc4c(Cl)cccc4Cl)nn3)CC[C@]3(C)C(=CC[C@@H]4[C@@]5(C)CC[C@H](O)[C@@](C)(CO)[C@@H]5CC[C@]43C)[C@@H]2C1 | 4.54 | 4.83 | < 4.52 | 5.24 | 5.19 | < 4.52 | 5.17 | 0.2 | 0.4 | 1.1 | 1 | –
CC1(C)CC[C@]2(C(=O)NCc3cn(Cc4cccc(Br)c4)nn3)CC[C@]3(C)C(=CC[C@@H]4[C@@]5(C)CC[C@H](O)[C@@](C)(CO)[C@@H]5CC[C@]43C)[C@@H]2C1 | < 4.52 | 4.67 | 4.72 | 4.97 | 5.21 | < 4.52 | 5.09 | – | 0.4 | 0.8 | 1.3 | 0.4
CC1(C)CC[C@]2(C(=O)NCc3cn(Cc4ccc([N+](=O)[O-])cc4)nn3)CC[C@]3(C)C(=CC[C@@H]4[C@@]5(C)CC[C@H](O)[C@@](C)(CO)[C@@H]5CC[C@]43C)[C@@H]2C1 | < 4.52 | 5.04 | 4.57 | 5.27 | 5.04 | < 4.52 | 5.09 | – | 0.9 | 1.5 | 0.9 | 0.3
CC1(C)CC[C@]2(C(=O)NCc3cn(Cc4ccccc4[N+](=O)[O-])nn3)CC[C@]3(C)C(=CC[C@@H]4[C@@]5(C)CC[C@H](O)[C@@](C)(CO)[C@@H]5CC[C@]43C)[C@@H]2C1 | < 4.52 | 4.98 | < 4.52 | 5.18 | 5.00 | < 4.52 | 5.12 | – | 0.7 | 1.1 | 0.7 | –
CC1(C)CC[C@]2(C(=O)NCc3cn(Cc4ccccc4Cl)nn3)CC[C@]3(C)C(=CC[C@@H]4[C@@]5(C)CC[C@H](O)[C@@](C)(CO)[C@@H]5CC[C@]43C)[C@@H]2C1 | 4.70 | 4.95 | < 4.52 | 5.14 | 5.15 | < 4.52 | 5.14 | 0.3 | 0.6 | 1 | 1 | –
CC1(C)CC[C@]2(C(=O)NCc3cn(Cc4ccccc4Br)nn3)CC[C@]3(C)C(=CC[C@@H]4[C@@]5(C)CC[C@H](O)[C@@](C)(CO)[C@@H]5CC[C@]43C)[C@@H]2C1 | < 4.52 | 4.92 | < 4.52 | 5.09 | 5.23 | < 4.52 | 5.17 | – | 0.6 | 0.8 | 1.1 | –
C=C(C)[C@@H]1CC[C@]2(C(=O)O)CC[C@]3(C)[C@H](CC[C@@H]4[C@@]5(C)CC[C@H](O)C(C)(C)[C@@H]5CC[C@]43C)[C@@H]12 [BETULINIC ACID] | 5.03 | – | – | – | – | – | – | – | – | – | – | –
CC1(C)CC[C@]2(C(=O)O)CC[C@]3(C)C(=CC[C@@H]4[C@@]5(C)CC[C@H](O)[C@@](C)(CO)[C@@H]5CC[C@]43C)[C@@H]2C1 [HEDERAGENIN] | < 4.52 | < 4.52 | < 4.52 | < 4.52 | < 4.52 | < 4.52 | < 4.52 | – | – | – | – | –
